Data on 16 compounds can be found in ChEMBL document CHEMBL1153578, “Synthesis and evaluation of anti-tumor activities of N4 fatty acyl amino acid derivatives of 1-beta-arabinofuranosylcytosine” (Eur J Med Chem, 2009).

One data set has as its system HeLa. Kind of data set: Cytotoxicity against human HeLa cells after 48 hrs by MTT assay. Type of data set: functional, cell-based. In short, it runs like this: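 HeLa cells were grown in DMEM with 10% FBS and penicillin/streptomycin, seeded at 5 × 10⁴/mL, and treated with 0.5, 1.0, 5.0, 10 and 50 of compound in PBS with 4% DMSO, in triplicate. MTT (5 mg/mL) was added for 4 h at 37 °C without centrifugation, then supernatant removed and formazan dissolved in DMSO. Read at 570 nm (reference 630 nm) with survival normalized to medium-blanked control; IC50 = concentration causing 50% cell death.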
On the technique in general: Formazan colour is commonly taken as a measure of viable cells.

Data set [1] relates to CCRF S-180. The data set can be described thus: Antitumor activity against mouse S180 cells xenografted in ip dosed Kunming mouse assessed as tumor growth inhibition after 7 days. Type of data set: functional. In short, it runs like this: (§1)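 Kunming mice received 0.2 mL of S180 cells (passaged in mouse abdomen, harvested day 8, 2.0 × 10⁷/mL) and were randomized into groups of 10. Compounds were given at 7.8 mmol/L in 0.5% CMC-Na (solution or suspension), 0.2 mL i.p. daily for 7 days. Mice were then sacrificed and tumors weighed. Inhibition = (mean control weight − mean treated weight)/mean control weight × 100%.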

Data set [2] has as its system CCRF S-180. Kind of data set: Antitumor activity against mouse S180 cells xenografted in ip dosed Kunming mouse assessed as tumor weight after 7 days. Type of data set: functional. In outline: as §1
Another data set has as its system HL-60. The data set can be described thus: Cytotoxicity against human HL60 cells after 48 hrs by MTT assay. The format is functional, cell-based. The note with it: HL-60, 48 h. In outline:
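HL-60 cells were grown in RPMI 1640 with 10% FBS and penicillin/streptomycin, seeded at 5 × 10⁴/mL, and exposed to 5 concentrations (0.01–1.00) in PBS with 4% DMSO, in triplicate. MTT was added at 5 mg/mL for 4 h at 37 °C. Plates were centrifuged (1000 r/min, 10 min), supernatant discarded, and crystals dissolved in DMSO. Read at OD 570/630 nm, blank-corrected against control; IC50 = concentration giving 50% cell death.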

A short description of data set [3]: Lipophilicity, log P of the compound. Type of data set: physicochemical. The note with it: octanol/water.

Consider `CCCCCCCCCCCCCCCCCC(=O)N[C@@H](CCCNC(=N)N)C(=O)Nc1ccn([C@H]2O[C@@H](CO)[C@H](O)[C@H]2O)c(=O)n1`, for which the IC50 amounted to 12.1 µM in the data set on HeLa and 1.7 µM with HL-60. For the same compound, the TGI in the data set with CCRF S-180 [1] turned out to be 8.1%. Further, the Activity in the data set with CCRF S-180 [2] worked out at 1.168 g. The logP in data set [3] is 0.61.

For the compound `CCCCCCCCCCCCCCCCCC(=O)N[C@@H](CCSC)C(=O)Nc1ccn([C@H]2O[C@@H](CO)[C@H](O)[C@H]2O)c(=O)n1`, the IC50 in the data set on HeLa worked out at 9 µM; in the data set with HL-60, 0.803 µM. In addition, the TGI in the data set on CCRF S-180 [1] was determined as 65.5%. The Activity with CCRF S-180 [2] came out at 0.438 g. For the same compound, in data set [3], the logP came to 1.09.

Consider `CCCCCCCCCCCCCC(=O)N[C@@H](Cc1ccc(O)cc1)C(=O)Nc1ccn([C@H]2O[C@@H](CO)[C@H](O)[C@H]2O)c(=O)n1`, for which the IC50 in the data set on HeLa amounted to 39.1 µM; with HL-60, 1.71 µM. In addition, the TGI in the data set on CCRF S-180 [1] worked out at 11.4%. Also, in the data set with CCRF S-180 [2], the Activity came to 1.125 g. Moreover, the logP in data set [3] was found to be 0.9.

`CCCCCCCCCCCCCCCCCC(=O)N[C@@H](CCC(=O)O)C(=O)Nc1ccn([C@H]2O[C@@H](CO)[C@H](O)[C@H]2O)c(=O)n1`: the results for the IC50 in the data set with HeLa and in the data set with HL-60 were 19 µM and 1.14 µM, respectively. For the same compound, in the data set on CCRF S-180 [1], the TGI came out at 12.9%. Moreover, in the data set on CCRF S-180 [2], the Activity was 1.106 g. Besides, the logP in data set [3] came out at 0.5.

Take `CCCCCCCCCCCCCC(=O)N[C@@H](CCCNC(=N)N)C(=O)Nc1ccn([C@H]2O[C@@H](CO)[C@H](O)[C@H]2O)c(=O)n1`: the values for the IC50 with HeLa and in the data set on HL-60 were 32 µM and 0.405 µM, respectively. In addition, the TGI in the data set with CCRF S-180 [1] is given as 39.2%. Besides, the Activity in the data set with CCRF S-180 [2] is 0.773 g. The compound further had a logP in data set [3] of 0.45.

Consider `CCCCCCCCCC(=O)N[C@@H](CCSC)C(=O)Nc1ccn([C@H]2O[C@@H](CO)[C@H](O)[C@H]2O)c(=O)n1`, for which the IC50 worked out at 3 µM in the data set on HeLa and 0.28 µM in the data set on HL-60. In addition, the TGI in the data set with CCRF S-180 [1] is listed as 25.6%. Further, in the data set with CCRF S-180 [2], the Activity was determined as 0.944 g. In data set [3], the logP was found to be 0.68.

`CCCCCCCCCCCCCCCCCC(=O)N[C@H](C(=O)Nc1ccn([C@H]2O[C@@H](CO)[C@H](O)[C@H]2O)c(=O)n1)C(C)C`: the IC50 in the data set with HeLa was 13 µM; with HL-60 it was 31.9 µM. Besides, the TGI in the data set on CCRF S-180 [1] was 58.9%. The Activity in the data set with CCRF S-180 [2] came out at 0.523 g. The same compound displayed a logP in data set [3] of 0.91.

Take `CCCCCCCCCC(=O)N[C@H](C(=O)Nc1ccn([C@H]2O[C@@H](CO)[C@H](O)[C@H]2O)c(=O)n1)C(C)C`: the IC50 with HeLa worked out at 4.99 µM; with HL-60, 2.04 µM. In addition, in the data set on CCRF S-180 [1], the TGI amounted to 7%. In addition, the Activity in the data set with CCRF S-180 [2] was determined as 1.181 g. Also, the log partition coefficient (logP) in data set [3] worked out at 0.78.

Turning to `CCCCCCCCCC(=O)N[C@@H](CCCNC(=N)N)C(=O)Nc1ccn([C@H]2O[C@@H](CO)[C@H](O)[C@H]2O)c(=O)n1`, the IC50 in the data set on HeLa is 6 µM; with HL-60, 0.584 µM. Further, the TGI in the data set with CCRF S-180 [1] was determined as 15.7%. For the same compound, in the data set on CCRF S-180 [2], the Activity turned out to be 1.071 g. The logP in data set [3] amounted to 0.76.

As to `CCCCCCCCCC(=O)N[C@@H](Cc1ccc(O)cc1)C(=O)Nc1ccn([C@H]2O[C@@H](CO)[C@H](O)[C@H]2O)c(=O)n1`, the IC50 came out at 1 µM in the data set on HeLa and 2.98 µM with HL-60. Further, the TGI in the data set with CCRF S-180 [1] came out at 19.1%. Also, the Activity in the data set on CCRF S-180 [2] was 1.028 g. In addition, the logP in data set [3] came out at 0.81.

In the case of `CCCCCCCCCCCCCCCCCC(=O)N[C@@H](Cc1ccc(O)cc1)C(=O)Nc1ccn([C@H]2O[C@@H](CO)[C@H](O)[C@H]2O)c(=O)n1`, the values for the IC50 with HeLa and in the data set with HL-60 were 10 µM and 1.15 µM, respectively. Moreover, the TGI with CCRF S-180 [1] is 16.5%. Further, in the data set with CCRF S-180 [2], the Activity was found to be 1.06 g. The logP in data set [3] was determined as 0.97.

On to `CCCCCCCCCCCCCC(=O)N[C@@H](CCSC)C(=O)Nc1ccn([C@H]2O[C@@H](CO)[C@H](O)[C@H]2O)c(=O)n1`, for which the IC50 with HeLa is 8.02 µM; in the data set on HL-60 it was 0.272 µM. In addition, the TGI in the data set on CCRF S-180 [1] came to 37.6%. Further, the Activity in the data set with CCRF S-180 [2] came out at 0.793 g. In data set [3], the logP was 0.88.

Take `CCCCCCCCCCCCCC(=O)N[C@@H](CCC(=O)O)C(=O)Nc1ccn([C@H]2O[C@@H](CO)[C@H](O)[C@H]2O)c(=O)n1`: the values for the IC50 in the data set on HeLa and with HL-60 were 41 µM and 0.502 µM, respectively. Moreover, the TGI in the data set with CCRF S-180 [1] is given as 24.6%. The Activity in the data set with CCRF S-180 [2] is listed as 0.958 g. Besides, in data set [3], the logP amounted to 0.25.

For `CCCCCCCCCCCCCC(=O)N[C@H](C(=O)Nc1ccn([C@H]2O[C@@H](CO)[C@H](O)[C@H]2O)c(=O)n1)C(C)C`, the IC50 was 26 µM with HeLa and 32.3 µM in the data set with HL-60. Moreover, the TGI with CCRF S-180 [1] stood at 8.4%. Moreover, the Activity in the data set with CCRF S-180 [2] is 1.163 g. In addition, in data set [3], the logP was 0.9.

Regarding `CCCCCCCCCC(=O)N[C@@H](CCC(=O)O)C(=O)Nc1ccn([C@H]2O[C@@H](CO)[C@H](O)[C@H]2O)c(=O)n1`, the IC50 in the data set with HeLa came to 5 µM; in the data set with HL-60 it was 1.86 µM. For the same compound, the TGI in the data set on CCRF S-180 [1] is reported as 15.6%. The Activity with CCRF S-180 [2] was determined as 1.072 g. The compound further displayed a logP in data set [3] of -0.28.

In the case of `Nc1ccn([C@@H]2O[C@H](CO)[C@@H](O)[C@@H]2O)c(=O)n1` [CYTARABINE], the results for the IC50 in the data set with HeLa and with HL-60 were 464 µM and 0.118 µM, respectively.

In general, IC50 refers to the concentration at which inhibition is half-maximal. A higher IC50 goes with a need for much substance. What is called TGI is the reduction of tumour growth relative to the control group. As usually defined, the logP is a log measure of how a compound divides between an organic and an aqueous phase.
